# According to PubChem BioAssay:
# Active and inactive are the calls of the source.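 The calls were made as follows: active = duplicate-averaged activation above buffer control mean plus 5 SD of those controls; inactive = the rest.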
# Experiment: thallium flux activation in parental CHO cells, counter-screen for KCNQ1 potentiator project (AID 493006);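 as to activation: fluorescence ratio of max minus min over baseline after K+ and Tl+ depolarization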
# Conditions: parental CHO-K1 cells, FluxOR thallium flux, at 10 µM; hits give high values
# How it was run: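 Assay system: parental CHO-K1 cells lacking KCNQ1, loaded with FluxOR thallium dye; timing: dye 90 min RT, compound 20 min RT; signal: kinetic thallium-flux fluorescence; repeats: duplicate wells per compound, percent values averaged; benchmarks: buffer and R-L3 controls; reagent: Potassium/thallium depolarization pulse; read-out: fluorescence change ratio scaled 0% buffer, 100% R-L3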
SMILES,activation,outcome
Cc1ccc(-c2csc(=S)[nH]2)cc1,628% (active),
Fc1ccccc1C(c1nnnn1C1CCCC1)N1CCN(Cc2ccccc2)CC1 (stereo not given),,inactive
CCC1(c2ccccc2)NC(=O)N(CC(=O)Nc2ccccc2C(=O)N2CCCCC2)C1=O (stereo not given),,inactive
Cc1sc2ncnc(SCC(=O)c3ccc(O)cc3O)c2c1C,150% (active),
Oc1ccc(N=Nc2ccc3c(c2)OCCO3)c2ncccc12,310% (active),
CCC(/C=N/NC(=O)C1COc2ccccc2O1)CC (stereo not given),,inactive
COc1cccc(C2=NOC(C(=O)NCc3ccccc3)C2)c1 (stereo not given),,inactive
COc1ccccc1CNC(=O)c1oc2ccc(S(=O)(=O)N3CCOCC3)cc2c1C,,inactive
O=C(O)CSc1cc(NS(=O)(=O)c2ccc(Br)cc2)c2ccccc2c1O,,inactive
Cc1ccc(-c2ccc(C3C(C#N)=C(N)Oc4n[nH]c(C)c43)o2)cc1 (stereo not given),,inactive
Cc1cc(Cl)ccc1OCc1n[nH]c(=S)n1C1CCCCC1,190% (active),
C(=N\NC(=Nc1ccccc1)c1ccccn1)/c1ccccn1,,inactive
COc1cnc(-c2ccccn2)nc1Oc1ccccc1Cl,,inactive
Cc1cc(NC(=O)CSc2cn(CCNC(=O)c3ccc(F)cc3)c3ccccc23)no1,,inactive
Cc1cccc(C(=O)NC(=S)N(C)C2CCCCC2)c1,268% (active),
CN(C)C(=S)NC(=O)c1cccc(Cl)c1,,inactive
CCCc1c(C)[nH]c2ccc(NC(C)=O)cc2c1=O,,inactive
Cc1cc2n(n1)SC(Nc1ccc(F)c(Cl)c1)N2 (stereo not given),,inactive
C=C[C@@]1(C)CC(=O)[C@]2(O)[C@@]3(C)[C@@H](O)CCC(C)(C)[C@@H]3[C@H](OC(C)=O)[C@H](O)[C@@]2(C)O1,,inactive
CCOC(=O)Cn1c2ccccc2c2nc3ccccc3nc21,,inactive

SMILES,activation,outcome
CC(C)N(Cc1ccccc1)C(=S)NC(=O)C1(C)CC1(Cl)Cl (stereo not given),357% (active),
O=C(c1ccco1)N1CCN=C1SCc1ccc(F)cc1,,inactive
CCOC(=O)c1ccc(Oc2nc(NC(C)(C)C)nc(N(C)C)n2)cc1,,inactive
CC(C)(C)NC(=O)C(=O)NNC(=O)C12CC3CC(CC(C3)C1)C2,178% (active),
S=c1nc(C2CCCCC2)n(-c2ccccc2)[nH]1,356% (active),
COc1ccc(OCC(=O)N2CCCC2=O)c([N+](=O)[O-])c1,,inactive
CCOC(=O)c1c(-c2ccccc2)oc2ccc(O)c(CN3CCN(C)CC3)c12,,inactive
Cc1ccc(NC(=O)CCS(=O)(=O)c2cccc3nonc23)c(Br)c1,,inactive
Cc1ccc(NC(=S)NC(=O)c2cncc(Br)c2)cc1Cl,323% (active),
COc1ccccc1N1C(=NC(=O)C(C)Oc2ccccc2)SC2CS(=O)(=O)CC21 (stereo not given),,inactive
CCCCN1C=CC(=C2C(=O)c3ccccc3C2=O)C=C1,,inactive
O=C(NCc1ccccc1)c1onc(CSc2ccc(F)cc2)c1C(=O)NCCCN1CCOCC1,,inactive
O=C(NC(=S)NCc1ccccc1)c1cccs1,167% (active),
COc1cc(CN2CCC(C)CC2)ccc1OCc1ccccc1,292% (active),
COc1ccc(CNC(=O)CNC(C)c2ccc(F)cc2)cc1 (stereo not given),,inactive
Cc1cc(N=Cc2cc(Br)ccc2O)no1,144% (active),
Cc1ccc(C(=O)Nc2nc(-c3ccccc3)c(-c3ccccc3)o2)cc1,201% (active),
Cc1ccc(NC(=O)C(=O)NNC(=O)c2ccccc2C)cc1Cl,304% (active),
Cn1nc(SCC(=O)O)sc1=S,,inactive
COc1cccc(/C=N/NC(=O)C(C)n2nc(C)c([N+](=O)[O-])c2C)c1O (stereo not given),,inactive
